According to ChEMBL document CHEMBL4145612, “Phenolic Constituents Isolated from the Twigs of Cinnamomum cassia and Their Potential Neuroprotective Effects” (J Nat Prod, 2018):

Tested on: SH-SY5Y
Test: Neuroprotective activity against tunicamycin-induced cell death in human SH-SY5Y cells pretreated for 6 hrs followed by tunicamycin addition measured after 48 hrs by MTT assay
Assay type: functional, cell-based
Summary of the method: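 SH-SY5Y cells grown in DMEM/High Glucose:F12 (1:1) with 10% FBS at 37 °C, 5% CO2, seeded 4 × 10^3/well and left 12 h. Compounds given at 25, 50 and 100 μM for 6 h, then tunicamycin added for 48 h. Medium replaced; MTT 0.5 mg/mL final, 4 h at 37 °C; absorbance 570 nm. Salubrinal 40 μM as positive control; three independent experiments, means ± SEM; EC50 derived.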

| Structure (SMILES) | Activity | EC50 [µM] |
| --- | --- | --- |
| C=CCc1cc(O)c(-c2c(OC)cc([C@@H]3OO[C@@H]3CO)cc2OC)c(OC)c1 | Dose-dependent effect | 21 to 75 |
| COc1ccc([C@@H]2C(=O)OC[C@H]2c2ccc3c(c2)OCO3)cc1 | Dose-dependent effect | 21 to 75 |
| O=C(CCc1ccccc1)OC/C=C/c1ccccc1 | Dose-dependent effect | 21 to 75 |
| OC[C@H]1O[C@@H](OC/C=C/c2ccccc2)[C@H](O)[C@@H](O)[C@@H]1O | Dose-dependent effect | 21 to 75 |
| O=C1OC[C@@H](c2ccc(O)c(O)c2)[C@@H]1c1ccc(O)cc1 | Dose-dependent effect | 21 to 75 |
| COc1ccc([C@@H]2C(=O)OC[C@H]2c2ccc(O)c(OC)c2)cc1 | Dose-dependent effect | 21 to 75 |
| C=CCc1cc(O)c(-c2c(OC)cc([C@H]3OO[C@H]3CO)cc2OC)c(OC)c1 | Dose-dependent effect | 21 to 75 |
| COc1cc([C@H](OC)[C@@H]2CO[C@@H](c3cc(OC)c(O)c(OC)c3)[C@@H]2COC(C)=O)cc(OC)c1O | Dose-dependent effect | 21 to 75 |
